Source: PubChem
CSN inh: blocks human CSN-mediated cullin deneddylation. Q92905. Purified CSN, SCF-Nedd8-OG deneddylation, fluorescence polarization. inhibition, % at 12.5 µM. actives 0.38% (n = 360,000). AID 651999;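 active = pattern-corrected inhibition above about 35%, with an unprinted fluorescence ratio check between 0.5 and 1.5, limit read from the data, passing the limit was not always enough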;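 also: 0% = enzyme with substrate and 100% = substrate without enzyme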
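Material: purified human Csn5 enzyme expressed in HEK293T cells / Medium: Tris buffer pH 7.5, NaCl, DTT, Tween-20, trehalose, ovalbumin / Compound dosing: 12.5 µM single point / Schedule: 90 min incubation of compound, enzyme and substrate at room temperature / Signal: fluorescence polarization of the substrate / Control set: no-enzyme wells high, enzyme-with-substrate wells low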
SENP1 inh: blocks the human SENP1 SUMO protease catalytic domain; Q9P0U3; recombinant SENP1 catalytic domain, CyPet-SUMO1-YPet FRET cleavage; inhibition, % at 10 µM; actives 0.21% (n = 360,000); AID 624204;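 active = inhibition at least 30% at 10 µM, raw YFP signal under a set limit, fluorescence ratio 0.5 to 1.5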;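 also: 0% = enzyme with DMSO and 100% = no enzyme wells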
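Material – human SENP1 catalytic domain · Input – SENP1 enzyme, 20 pM final · Compound dosing – single concentration of 10 µM compound, 0.5% DMSO final · Timing – enzyme reaction for 50 min at room temperature, dark · Measured by – FRET fluorescence in CFP and YFP emission channels · Control set – no-enzyme wells low, DMSO-plus-enzyme wells high control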
TPT1 inhibitor: C. albicans TPT1 enzyme inhibition. recombinant caTPT1, FP RNA substrate dephosphorylation. actives 0.81% (n = 300,000). inhibition, % at 5 µM;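 active = inhibition above the mean of all tested compounds plus 3 SD, set per screening campaign, cut at about 24% in these data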;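 also: plate controls were DMSO alone for no effect and ferristatin control at 100 nM for full effect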
Rpn11 block: blocks the human proteasome subunit Rpn11; human 26S proteasome, Ub4-pepOG fluorescence polarization; 20S core pre-blocked with epoxomicin; O00487; AID 588493; actives 0.59% (n = 360,000); calls only at 20 µM;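 active = inhibition at 20 µM, scaled to each plate's controls, above about 33%, limit read from the data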
HNF4A DNA FP: change in binding of human HNF4 alpha to DNA; actives 0.3% (n = 360,000); activity change, % at 10 µM; HNF4a-FITC DNA binding, fluorescence polarization, 1 h; P41235; in the data active = activity change above about 30%, passing the limit was not always enough
Target sequence (P41235 whole entry, looked up): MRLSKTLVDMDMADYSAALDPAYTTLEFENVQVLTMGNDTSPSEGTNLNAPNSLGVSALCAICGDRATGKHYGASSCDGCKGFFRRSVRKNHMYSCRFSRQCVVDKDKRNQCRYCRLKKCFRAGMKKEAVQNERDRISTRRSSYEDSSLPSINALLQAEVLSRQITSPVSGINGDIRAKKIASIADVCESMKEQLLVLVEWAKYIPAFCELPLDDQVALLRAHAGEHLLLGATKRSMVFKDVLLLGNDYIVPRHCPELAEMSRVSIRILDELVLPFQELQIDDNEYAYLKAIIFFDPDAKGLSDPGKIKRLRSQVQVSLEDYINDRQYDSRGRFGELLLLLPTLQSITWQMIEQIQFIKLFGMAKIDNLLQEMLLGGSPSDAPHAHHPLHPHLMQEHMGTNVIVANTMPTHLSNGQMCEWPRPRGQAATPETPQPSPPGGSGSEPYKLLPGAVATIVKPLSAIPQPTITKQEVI
UBC9 SUMO inh: inhibitors of human SUMOylation (UBC9) | P63279 | actives 0.36% (n = 290,000) | HTRF SUMOylation assay, SAE1/SAE2 + UBC9, in vitro | inhibition, % at 35 µM; in the data active = inhibition above about 50%, passing the limit was not always enough
caTPT1 confirm: confirmation of Candida albicans TPT1 inhibitors; shares compounds with TPT1 inhibitor; recombinant caTPT1, fluorescence polarization, RNase T1 coupled; inhibition, % at 5 µM; actives 74% (n = 2,400); AID 2149;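 active = inhibition above the primary screen limit, the mean inhibition of all tested compounds plus 3 SD, cut at about 25% in these data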
RNase T1 inh: RNase T1 inhibition in TPT1 counter-screen. inhibition, % at 5 µM. RNase T1 cleavage, fluorescence polarization, 1536-well. shares compounds with TPT1 inhibitor. actives 83% (n = 2,400);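 active = inhibition above the solvent-only control well mean plus 3 SD, limit set per screening run, cut at about 23% in these data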;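 also: plate controls were DMSO wells with enzyme for no effect and wells without RNase T1 for full effect; inhibitors block cleavage so intact labeled substrate keeps polarization high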
Target sequence (P00651 whole entry, looked up): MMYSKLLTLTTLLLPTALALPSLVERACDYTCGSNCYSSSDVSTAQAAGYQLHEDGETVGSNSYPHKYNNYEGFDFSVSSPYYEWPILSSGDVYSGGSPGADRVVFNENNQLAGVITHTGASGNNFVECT
Active calls of the source: *. Shown are actives, neighbours in structure and some others; about 1.8% of the full set was active somewhere.

For CC(NC(=O)CN(c1ccc(Br)cc1)S(C)(=O)=O)c1ccccc1 (stereo not given) the results were CSN inh -1, SENP1 inh -1, TPT1 inhibitor -2, Rpn11 block inactive, HNF4A DNA FP -1 and UBC9 SUMO inh -1.
O=[N+]([O-])C(/C=C(\Cl)[N+](=O)[O-])=C(N1CCCCC1)N1CCCCC1 was read as CSN inh 7, SENP1 inh 2, TPT1 inhibitor 35*, Rpn11 block inactive, HNF4A DNA FP 0, UBC9 SUMO inh 7, caTPT1 confirm 42* and RNase T1 inh 58*.
For COc1cc(N/N=C(\C)c2ccc(N)cc2)nc(-c2ccccc2)n1 the results were CSN inh 2, SENP1 inh 1, TPT1 inhibitor 0, Rpn11 block inactive, HNF4A DNA FP 5 and UBC9 SUMO inh -7.
`CNCc1ccc(OCc2ccccc2)c(OC)c1` gave CSN inh -4, SENP1 inh 2, TPT1 inhibitor 1, Rpn11 block inactive, HNF4A DNA FP 0 and UBC9 SUMO inh -3.
For COc1ccc(C(CNC(=O)c2cccc(S(=O)(=O)N3CCCC3)c2)N2CCCC2)cc1 (stereo not given) the results were CSN inh -3, SENP1 inh 0, Rpn11 block inactive and HNF4A DNA FP 3.
For N=c1c(S(=O)(=O)c2ccccc2)cc2c(=O)n3ccccc3nc2n1Cc1ccco1 the results were CSN inh 26, SENP1 inh -18, TPT1 inhibitor 26*, Rpn11 block inactive, HNF4A DNA FP -2, UBC9 SUMO inh 50*, caTPT1 confirm 9 and RNase T1 inh 17.
Cc1cccc(N2CCN(C(=O)c3ccc4c(c3)NC(=O)C(CSCc3cccc(F)c3)N4)CC2)c1C (stereo not given) was read as TPT1 inhibitor 134*, UBC9 SUMO inh 24, caTPT1 confirm 131* and RNase T1 inh 125*.
`O=[N+]([O-])c1cccc(/C=C/c2ccc3cccc(O)c3n2)c1` gave CSN inh -5, SENP1 inh 1, TPT1 inhibitor -1, Rpn11 block inactive, HNF4A DNA FP 2 and UBC9 SUMO inh -35.
CN(C)[C@@H]1C(=O)C(C(=O)NCN2CCCC2)=C(O)[C@@]2(O)C(=O)C3=C(O)c4c(O)cccc4[C@@](C)(O)C3CC12 (stereo not given in full) was read as UBC9 SUMO inh 77*.
For COc1ccc(O)c(C2=Nc3ccccc3N=C(c3ccco3)C2)c1 the results were CSN inh -4, SENP1 inh 10, TPT1 inhibitor 0, Rpn11 block inactive, HNF4A DNA FP 1 and UBC9 SUMO inh 29.
Cc1ccc(CNC(=O)C2CC(=O)N(c3ccc(OCC(=O)N4CCCC4)cc3)C2)cc1 (stereo not given) was read as CSN inh 2, SENP1 inh 1, TPT1 inhibitor 31*, Rpn11 block inactive, HNF4A DNA FP 2, UBC9 SUMO inh 7, caTPT1 confirm 5 and RNase T1 inh 10.
Cc1ccc(-c2ccc(C3C(C#N)=C(N)Oc4n[nH]c(C)c43)o2)cc1 (stereo not given) was read as CSN inh 1, SENP1 inh -24, TPT1 inhibitor 35*, Rpn11 block inactive, HNF4A DNA FP 5, UBC9 SUMO inh 18, caTPT1 confirm 13 and RNase T1 inh 21.
COc1ccc2c(n1)Sc1nc3ccccc3nc1N2 was read as CSN inh 31, SENP1 inh -22, TPT1 inhibitor 41*, HNF4A DNA FP 32, UBC9 SUMO inh 75*, caTPT1 confirm 56* and RNase T1 inh 64*.
Screening O=C(COC(=O)c1ccccc1NC(=O)c1ccco1)NCCC1=CCCCC1 returned CSN inh -4, SENP1 inh -1, TPT1 inhibitor 4, Rpn11 block inactive, HNF4A DNA FP 0 and UBC9 SUMO inh 22.
Screening O=C1CC(c2ccc3c(c2)OCO3)C2=C(CCCC2=O)N1 (stereo not given) returned CSN inh 0, SENP1 inh 4, TPT1 inhibitor -5, Rpn11 block inactive, HNF4A DNA FP 3 and UBC9 SUMO inh 17.
Screening O=C1c2cc(S(=O)(=O)NCCO)ccc2-c2ccc(S(=O)(=O)NCCO)cc21 returned CSN inh -10, SENP1 inh 5, TPT1 inhibitor 2, Rpn11 block inactive, HNF4A DNA FP -1 and UBC9 SUMO inh -2.
For O=c1c[n+]([O-])c2ccccc2n1OCc1ccccn1 the results were CSN inh 7, SENP1 inh 1, TPT1 inhibitor 26*, Rpn11 block inactive, HNF4A DNA FP -6, UBC9 SUMO inh 23, caTPT1 confirm 9 and RNase T1 inh 13.
For C[n+]1cc(C(=O)N2CCCCC2)ccc1/C=C/c1c[nH]c2ccccc12 the results were CSN inh 149, SENP1 inh -7, TPT1 inhibitor 132*, HNF4A DNA FP 147, UBC9 SUMO inh 10, caTPT1 confirm 109* and RNase T1 inh 109*.
`O=[N+]([O-])c1ccc(N/N=C/c2cccc(O)c2O)cc1` gave CSN inh 8, SENP1 inh -25, TPT1 inhibitor 51*, Rpn11 block inactive, HNF4A DNA FP 21, UBC9 SUMO inh 4, caTPT1 confirm 60* and RNase T1 inh 74*.
`Cc1ccc(C(=O)N/C(N)=N/c2nc3ccccc3o2)cc1` gave CSN inh 1, SENP1 inh -1, TPT1 inhibitor -1, Rpn11 block inactive, HNF4A DNA FP 1 and UBC9 SUMO inh 0.
`O=[N+]([O-])c1c(Nc2ccccn2)cc(Cl)c2nonc12` gave CSN inh -76, SENP1 inh -2, TPT1 inhibitor 128*, HNF4A DNA FP 16, UBC9 SUMO inh 93*, caTPT1 confirm 135* and RNase T1 inh 130*.
`Cc1ccc(NC(=O)c2cc(S(=O)(=O)N3CCOCC3)c(Br)s2)cc1` gave CSN inh -13, SENP1 inh 1, TPT1 inhibitor 29*, Rpn11 block inactive, HNF4A DNA FP 2, UBC9 SUMO inh -13, caTPT1 confirm 0 and RNase T1 inh 3.
CCCCNc1ccc(C(CC(N)=O)NC(=O)Cc2cccc3ccccc23)cc1[N+](=O)[O-] (stereo not given) was read as CSN inh 4, SENP1 inh 16, TPT1 inhibitor 13, Rpn11 block inactive, HNF4A DNA FP 10 and UBC9 SUMO inh 34.
Screening Nc1c(-c2ccccc2)sc2ccc3ccccc3[n+]12 returned CSN inh 3, SENP1 inh 9, TPT1 inhibitor 0, Rpn11 block inactive, HNF4A DNA FP 2 and UBC9 SUMO inh 3.
